According to ChEMBL document CHEMBL1208732, “Addressing PXR liabilities of phthalazine-based hedgehog/smoothened antagonists using novel pyridopyridazines” (Bioorg Med Chem Lett, 2010):
pEC50, pIC50: −log10 of the molar value.

Columns and labels:
[1] = molecular target: T1, Nuclear receptor subfamily 1 group I member 2 (Homo sapiens, UniProt O75469); assay: Activation of human PXR expressed in HepG2 cells assessed as luciferase activity at 2 uM by chemiluminescence assay relative to rifampin; assay type: cell-based; settings: hepg2, 2 µM
T1 sequence (O75469 whole entry): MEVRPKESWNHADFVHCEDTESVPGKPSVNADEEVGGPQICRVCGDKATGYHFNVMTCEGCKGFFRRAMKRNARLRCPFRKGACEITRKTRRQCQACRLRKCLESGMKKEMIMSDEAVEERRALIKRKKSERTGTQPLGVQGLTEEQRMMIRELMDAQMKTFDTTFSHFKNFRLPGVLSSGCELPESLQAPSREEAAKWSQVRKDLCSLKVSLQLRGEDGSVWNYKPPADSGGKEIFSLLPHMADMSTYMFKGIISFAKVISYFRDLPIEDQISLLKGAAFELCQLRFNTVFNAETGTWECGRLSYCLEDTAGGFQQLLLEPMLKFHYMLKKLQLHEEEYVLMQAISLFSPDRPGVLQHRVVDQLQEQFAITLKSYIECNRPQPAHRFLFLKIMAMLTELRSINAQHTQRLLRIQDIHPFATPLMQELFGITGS
Procedure, shortened: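 HepG2 cells transfected with a luciferase reporter construct driven by human PXR cDNA. Luciferase activity read by chemiluminescence and expressed as percent of the rifampin control.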

[2] = Metabolic stability in rat liver microsomes assessed as compound turn over after 30 mins; assay type: ADME, Microsome; settings: read-out: Activity
Procedure, shortened: (§1)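 Percent turnover of compound within 30 min in human or rat liver microsome homogenates.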

[3] = Clearance in rat at 0.5 mg/kg, iv; assay type: ADME, organism-based; set-up: dose 0.5 mg/kg, route intravenous; settings: in vivo
Procedure, shortened: (§2)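 Pharmacokinetics measured in rat or mouse, with intravenous dosing at 0.5 mg/kg and oral dosing at 2 mg/kg. Reported parameters are iv clearance, Vdss, oral AUC and %F.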

[4] = Volume of distribution at steady state in rat at 0.5 mg/kg, iv and 2 mg/kg, po; assay type: ADME, organism-based; settings: in vivo, read-out: Vdss; procedure, shortened: as §2
[5] = Fraction unbound in mouse plasma by ultra centrifugation method; assay type: ADME, cell-free
[6] = AUC in rat at 2 mg/kg, po; assay type: ADME, organism-based; set-up: dose 2 mg/kg, route oral; settings: plasma; procedure, shortened: as §2
[7] = Oral bioavailability in rat at 2 mg/kg; assay type: ADME, organism-based; settings: in vivo; procedure, shortened: as §2
[8] = Metabolic stability in human liver microsomes assessed as compound turn over after 30 mins; assay type: ADME, Microsome; settings: read-out: Activity; procedure, shortened: as §1
Protein smoothened [9] = molecular target: Protein smoothened (Homo sapiens, UniProt Q99835); assay: Antagonist activity at human Smo receptor in HEPM cells assessed as inhibition of Gli expression after 24 hrs by quantigene assay; assay type: functional, cell-based
Sequence of Protein smoothened (Homo sapiens, UniProt Q99835) (Q99835 whole entry): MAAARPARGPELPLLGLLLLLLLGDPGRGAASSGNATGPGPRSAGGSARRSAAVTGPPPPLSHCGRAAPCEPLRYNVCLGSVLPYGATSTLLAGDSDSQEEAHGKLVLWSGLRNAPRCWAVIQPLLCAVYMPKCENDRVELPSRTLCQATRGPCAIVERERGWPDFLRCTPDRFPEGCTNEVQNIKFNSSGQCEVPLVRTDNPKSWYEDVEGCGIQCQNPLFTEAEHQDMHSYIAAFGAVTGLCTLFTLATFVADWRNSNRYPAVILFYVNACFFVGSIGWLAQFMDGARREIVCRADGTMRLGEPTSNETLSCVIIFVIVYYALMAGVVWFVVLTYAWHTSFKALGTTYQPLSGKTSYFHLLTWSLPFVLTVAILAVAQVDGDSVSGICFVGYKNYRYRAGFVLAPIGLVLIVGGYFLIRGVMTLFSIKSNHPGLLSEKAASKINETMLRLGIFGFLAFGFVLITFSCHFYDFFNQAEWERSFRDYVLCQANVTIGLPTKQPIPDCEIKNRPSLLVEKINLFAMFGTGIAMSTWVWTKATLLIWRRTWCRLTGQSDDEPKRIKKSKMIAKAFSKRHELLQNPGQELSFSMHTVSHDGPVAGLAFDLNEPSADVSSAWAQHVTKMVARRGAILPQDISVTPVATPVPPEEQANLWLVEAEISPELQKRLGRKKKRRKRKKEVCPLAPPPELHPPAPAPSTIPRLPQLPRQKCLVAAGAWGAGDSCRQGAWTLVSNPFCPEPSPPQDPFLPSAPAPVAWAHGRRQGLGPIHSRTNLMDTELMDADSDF
Procedure, shortened: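 HEPM cells incubated with compound in MEM with 0.5% charcoal-dextran treated FBS and […] myristoylated mouse Shh protein. GLI expression measured 24 h after adding compound and Shh, using a Quantigene assay.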

Protein smoothened [10] = molecular target: Protein smoothened (Mus musculus, UniProt P56726); assay: Antagonist activity at mouse cloned Smo receptor expressed in NIH-3T3 cells co expressing Gli1 binding site after 15 hrs by luciferase reporter gene assay; assay type: cell-based, NIH3T3
Sequence of Protein smoothened (Mus musculus, UniProt P56726) (P56726 whole entry): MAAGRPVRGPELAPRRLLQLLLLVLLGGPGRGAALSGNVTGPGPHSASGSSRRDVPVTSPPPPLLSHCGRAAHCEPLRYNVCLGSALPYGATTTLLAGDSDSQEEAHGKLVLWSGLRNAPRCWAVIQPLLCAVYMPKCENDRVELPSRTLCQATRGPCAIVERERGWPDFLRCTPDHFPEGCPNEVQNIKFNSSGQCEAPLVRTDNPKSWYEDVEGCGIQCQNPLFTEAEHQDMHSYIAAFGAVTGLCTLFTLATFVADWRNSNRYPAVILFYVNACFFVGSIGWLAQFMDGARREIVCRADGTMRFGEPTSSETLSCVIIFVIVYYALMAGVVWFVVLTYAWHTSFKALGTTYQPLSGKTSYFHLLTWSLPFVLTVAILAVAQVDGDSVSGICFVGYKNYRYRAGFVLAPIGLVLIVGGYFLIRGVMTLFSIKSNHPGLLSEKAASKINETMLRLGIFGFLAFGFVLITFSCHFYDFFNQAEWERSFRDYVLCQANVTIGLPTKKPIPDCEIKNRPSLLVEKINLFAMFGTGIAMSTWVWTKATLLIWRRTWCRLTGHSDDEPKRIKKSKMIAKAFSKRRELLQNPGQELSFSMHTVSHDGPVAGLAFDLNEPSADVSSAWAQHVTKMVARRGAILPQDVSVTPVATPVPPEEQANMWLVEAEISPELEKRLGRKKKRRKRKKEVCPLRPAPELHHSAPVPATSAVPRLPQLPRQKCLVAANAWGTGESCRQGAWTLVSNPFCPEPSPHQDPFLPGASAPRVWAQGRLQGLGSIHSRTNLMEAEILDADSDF
Procedure, shortened: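 Stable NIH-3T3 clone carrying a luciferase reporter (pGL4.16) with five consensus Gli1 binding sites. Cells incubated 15 h with compound in Optimem with 0.5% charcoal-dextran treated FBS and […] myristoylated mouse Shh. Luciferase read with Bright-Glo on a luminometer. Threefold dilution series, run in quadruplicate.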

Mus musculus [11] = assay: AUC in mouse at 2 mg/kg, po; assay type: ADME, organism-based, Plasma; set-up: dose 2 mg/kg, route oral; settings: in vivo; procedure, shortened: as §2
[12] = Volume of distribution at steady state in mouse at 0.5 mg/kg, iv and 2 mg/kg, po; assay type: ADME, organism-based; settings: in vivo, read-out: Vdss; procedure, shortened: as §2
Mus musculus [13] = assay: Oral bioavailability in mouse at 2 mg/kg; assay type: ADME, organism-based; settings: in vivo; procedure, shortened: as §2
Mus musculus [14] = assay: Clearance in mouse at 0.5 mg/kg, iv; assay type: ADME, organism-based; set-up: dose 0.5 mg/kg, route intravenous; settings: in vivo; procedure, shortened: as §2
Mus musculus [15] = assay: Reduction of Gli1 expression in po dosed NOD-SCID mouse skin after 6 hrs by RT-PCR analysis; assay type: functional, organism-based
Procedure, shortened: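 Female NOD-Scid mice aged 5–8 weeks had one hind flank shaved, then regrown hair removed with wax strips 4 days later. After 5 days mice were dosed orally with compound or vehicle, and skin was harvested 6 h post-dose into RNALater. Tissue homogenized and RNA purified. Four mice per group, two samples per animal, analysed by Dunnett's method.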

SMILES | Activity [1] [%] | metabolised at 0.5 h [2] [%] | metabolised at 0.5 h [8] [%] | pIC50 (Protein smoothened [9]) | further results
O=C(c1ccccc1)N1CCN(c2nnc(-c3ccccc3)c3ccccc23)CC1 | 12 | 39 | – | – | –
C[C@@H]1CN(C(=O)c2ccccc2)CCN1c1nnc(-c2ccc(CO)cc2)c2ccccc12 | 3 | 15 | – | – | clearance [3]: 95 mL/min/kg; Vd [4]: 1.8 L/kg
C[C@@H]1CN(C(=O)c2ccccc2)CCN1c1nnc(-c2ccc(N(C)C)cc2)c2ccccc12 | 17 | – | – | – | –
C[C@@H]1CN(C(=O)c2ccccc2)CCN1c1nnc(-c2ccc(C(F)(F)F)cc2)c2ccccc12 | 81 | – | – | – | fraction unbound [5]: 0.06; AUC [6]: 1200 ng·h/mL
C[C@@H]1CN(C(=O)c2ccccc2)CCN1c1nnc(-c2ccccc2)c2ccccc12 | 30 | 12 | – | – | clearance [3]: 4.67 mL/min/kg; bioavailability [7]: 15%; Vd [4]: 1.7 L/kg; AUC [6]: 1800 ng·h/mL
O=C(c1ccccc1)N1CCN(c2nnc(-c3ccc(Cl)c(Cl)c3)c3ccccc23)CC1 | 48 | 13 | – | – | –
C[C@H]1CN(C(=O)c2ccccc2)CCN1c1nnc(-c2ccccc2)c2ccccc12 | 32 | < 10 | < 10 | – | –
C[C@H]1CN(C(=O)c2ccccc2)CCN1c1nnc(-c2ccc(F)cc2)c2ccccc12 | 61 | 21 | < 10 | 7.92 | –
C[C@@H]1CN(C(=O)c2ccccc2)CCN1c1nnc(-c2ccc(C(N)=O)cc2)c2ccccc12 | 5.9 | < 10 | < 10 | 7.72 | –
C[C@@H]1CN(C(=O)c2ccccc2)CCN1c1nnc(-c2ccc(N3CCOCC3)cc2)c2ccccc12 | 6.6 | 28 | 19 | 7.68 | –
C[C@@H]1CN(C(=O)c2ccccc2)CCN1c1nnc(-c2ccc(C(=O)O)cc2)c2ccccc12 | 2.7 | < 10 | < 10 | < 6.00 | –
CC(=O)Oc1ccc(-c2nnc(N3CCN(C(=O)c4ccccc4)C[C@H]3C)c3ccccc23)cc1 | 6.1 | > 95 | > 95 | 8.48 | –
C[C@@H]1CN(C(=O)c2ccccc2)CCN1c1nnc(-c2ccc(CC(N)=O)cc2)c2ccccc12 | 2.7 | 10 | 10 | 8.32 | clearance [3]: 18.3 mL/min/kg; bioavailability [7]: 22%; Vd [4]: 1.4 L/kg; AUC [6]: 460 ng·h/mL
C[C@@H]1CN(C(=O)c2ccccc2)CCN1c1nnc(-c2ccncc2)c2ccccc12 | 25 | 36 | 11 | 7.60 | –
C[C@@H]1CN(C(=O)c2ccccc2)CCN1c1nnc(-c2cccnc2)c2ccccc12 | 23 | 16 | 19 | 7.10 | –
C[C@@H]1CN(C(=O)c2ccccc2)CCN1c1nnc(-c2ccccn2)c2ccccc12 | 16 | 17 | 12 | 7.24 | –
C[C@@H]1CN(C(=O)c2ccccc2)CCN1c1nnc(-n2cccc2)c2ccccc12 | 12 | 63 | 54 | 8.06 | –
C[C@@H]1CN(C(=O)c2ccccc2)CCN1c1nnc(-n2ccc3ccccc32)c2ccccc12 | 74 | 72 | 55 | 8.10 | –
C[C@@H]1CN(C(=O)c2ccccc2)CCN1c1nnc(-c2ncco2)c2ccccc12 | 7.8 | 22 | < 10 | < 6.00 | –
C[C@@H]1CN(C(=O)c2ccccc2)CCN1c1nnc(-n2ccnc2)c2ccccc12 | 3.7 | 16 | < 10 | < 6.00 | –
C[C@@H]1CN(C(=O)c2ccccc2)CCN1c1nnc(-c2cncnc2)c2ccccc12 | 7.1 | < 10 | < 10 | < 6.00 | –
C[C@@H]1CN(C(=O)c2ccccc2)CCN1c1nnc(-c2ccccc2)c2ncccc12 | 4.1 | – | 13 | 7.18 | –
C[C@@H]1CN(C(=O)c2ccccc2)CCN1c1nnc(-c2ccccc2)c2cccnc12 | 5.7 | – | 56 | 7.80 | –
C[C@@H]1CN(C(=O)c2ccccc2)CCN1c1nnc(-c2ccccc2)c2cnccc12 | 7.5 | – | 30 | 7.92 | –
C[C@@H]1CN(C(=O)c2ccccc2)CCN1c1nnc(-c2ccccc2)c2ccncc12 | 4.9 | – | 13 | 8.24 | pIC50 (Protein smoothened [10]): 8.52; clearance [3]: 7.5 mL/min/kg; bioavailability [7]: 35%; Vd [4]: 1.4 L/kg; AUC [6]: 1600 ng·h/mL
C[C@@H]1CN(C(=O)c2ccccc2)CCN1c1nnc(-c2ccc(C(F)(F)F)cc2)c2ccncc12 | 9 | < 10 | 10 | 9.00 | AUC (Mus musculus [11]): 3.5 µg·h/mL; Vd [12]: 2 L/kg; F (Mus musculus [13]): 46%; CL (Mus musculus [14]): 0.64 L/h/kg; fraction unbound [5]: 0.035; pIC50 (Protein smoothened [10]): 9.15; clearance [3]: 7.67 mL/min/kg; bioavailability [7]: 73%; Vd [4]: 3.5 L/kg; AUC [6]: 3300 ng·h/mL; pEC50 (Mus musculus [15]): 6.34
